In ChEMBL document CHEMBL3286317, “Synthesis and biological evaluation of a unique heparin mimetic hexasaccharide for structure-activity relationship studies” (J Med Chem, 2014) one finds Kd, inhibition and Imax data, which are given here for 3 molecules.

One test concerns the target T1, Interferon gamma (Homo sapiens, UniProt P01579).
T1 sequence (P01579 whole entry): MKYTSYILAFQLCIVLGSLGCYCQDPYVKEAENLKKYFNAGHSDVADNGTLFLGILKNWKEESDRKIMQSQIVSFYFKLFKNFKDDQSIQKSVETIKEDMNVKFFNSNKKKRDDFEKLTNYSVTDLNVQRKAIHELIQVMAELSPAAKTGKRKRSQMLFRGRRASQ
The test is described as follows: Binding affinity to human recombinant IFN-gamma by surface plasmon resonance assay. The gist of the method: (§1)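 Biotinylated low-molecular-weight heparin was captured on a neutravidin surface. Protein at varying concentrations was mixed with a hexasaccharide dilution series and injected. Free protein was read from a quadratic slope-vs-concentration standard curve. KD = [P_free][H_total]/[P_bound], averaged over three hexasaccharide concentrations.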
For orientation: Surface plasmon resonance follows binding to a sensor surface in real time, without labels.

Test [1] concerns the target T2, Secreted frizzled-related protein 1 (Homo sapiens, UniProt Q8N474).
T2 sequence (Q8N474 whole entry): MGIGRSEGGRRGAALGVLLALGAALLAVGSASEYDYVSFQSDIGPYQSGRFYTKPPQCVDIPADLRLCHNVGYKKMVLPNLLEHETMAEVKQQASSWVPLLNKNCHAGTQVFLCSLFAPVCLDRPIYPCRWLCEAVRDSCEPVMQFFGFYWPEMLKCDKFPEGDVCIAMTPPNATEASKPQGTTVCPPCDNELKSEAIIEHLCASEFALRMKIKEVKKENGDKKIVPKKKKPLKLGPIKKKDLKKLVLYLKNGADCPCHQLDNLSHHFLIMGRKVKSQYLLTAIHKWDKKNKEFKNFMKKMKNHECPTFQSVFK
The test is described as follows: Binding affinity to human recombinant sFRP1 by surface plasmon resonance assay. The gist of the method:
as §1

Test [2] deals with T3, Bone morphogenetic protein 2 (Homo sapiens, UniProt P12643).
T3 sequence (P12643 whole entry): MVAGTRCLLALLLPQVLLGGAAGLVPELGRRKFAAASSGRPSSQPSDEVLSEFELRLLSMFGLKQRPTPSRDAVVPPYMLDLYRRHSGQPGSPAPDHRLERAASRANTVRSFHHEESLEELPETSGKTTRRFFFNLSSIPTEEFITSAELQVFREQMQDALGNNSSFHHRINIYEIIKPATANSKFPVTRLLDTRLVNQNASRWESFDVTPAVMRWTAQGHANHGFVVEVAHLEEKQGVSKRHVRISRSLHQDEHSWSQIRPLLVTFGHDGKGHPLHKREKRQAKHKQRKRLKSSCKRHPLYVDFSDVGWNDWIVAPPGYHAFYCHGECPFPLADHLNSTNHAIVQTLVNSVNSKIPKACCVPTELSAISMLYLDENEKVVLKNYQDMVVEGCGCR
Put plainly: Binding affinity to human recombinant BMP2 by surface plasmon resonance assay. Summed up:
as §1

Test [3] deals with Fibroblast growth factor 1 (Homo sapiens, UniProt P05230). The test is described as follows: Binding affinity to human recombinant FGF1 by surface plasmon resonance assay. The gist of the method: as §1
The target in test [4] is T4, Heparanase (Homo sapiens) (UniProt Q9Y251).
T4 sequence (whole entry): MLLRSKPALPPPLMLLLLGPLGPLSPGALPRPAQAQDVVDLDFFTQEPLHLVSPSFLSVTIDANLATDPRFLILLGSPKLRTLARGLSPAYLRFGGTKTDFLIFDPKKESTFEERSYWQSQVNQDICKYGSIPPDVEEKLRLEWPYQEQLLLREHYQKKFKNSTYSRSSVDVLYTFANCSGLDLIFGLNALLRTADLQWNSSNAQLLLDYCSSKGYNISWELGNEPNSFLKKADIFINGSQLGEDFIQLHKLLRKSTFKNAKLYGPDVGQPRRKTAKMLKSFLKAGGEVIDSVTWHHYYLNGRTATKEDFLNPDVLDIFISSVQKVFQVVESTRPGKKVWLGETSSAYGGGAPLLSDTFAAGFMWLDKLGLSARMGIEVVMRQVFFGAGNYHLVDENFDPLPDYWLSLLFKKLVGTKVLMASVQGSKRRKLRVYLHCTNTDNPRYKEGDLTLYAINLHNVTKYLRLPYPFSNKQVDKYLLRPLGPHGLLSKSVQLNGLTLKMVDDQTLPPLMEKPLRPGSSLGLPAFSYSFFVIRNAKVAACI
Put plainly: Inhibition of recombinant heparanase (unknown origin) using biotin-cryptate-labeled heparan sulfate as substrate at 0.03 to 8 mg/ml preincubated for 15 mins prior to substrate challenge by TR-FRET assay. The gist of the method: (§2)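 Recombinant heparanase was preincubated with compound at various concentrations for 15 min at 37 °C. It was then added to biotin-cryptate-labeled heparan sulfate substrate with streptavidin-XL665 for 1 h at 37 °C. Read-out was TR-FRET between europium cryptate and XL665.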
A general note: TR-FRET usually uses a lanthanide donor and a delayed reading to cut background.

Test [5] in a line: Binding affinity to human recombinant IL-23 by surface plasmon resonance assay. Summed up:
as §1

In the next test the target is C-C motif chemokine 2 (Homo sapiens, UniProt P13500). The test is described as follows: Binding affinity to human recombinant CCL2 by surface plasmon resonance assay. Summed up:
as §1

In another test the target is T5, Platelet factor 4 (Homo sapiens, UniProt P02776).
T5 sequence (P02776 whole entry): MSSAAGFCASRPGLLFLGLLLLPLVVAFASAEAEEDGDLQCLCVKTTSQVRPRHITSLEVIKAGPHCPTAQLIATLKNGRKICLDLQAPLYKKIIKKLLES
The test is described as follows: Binding affinity to human recombinant CXCL4 by surface plasmon resonance assay. The gist of the method:
as §1

A further test concerns the target Protein Wnt-3a (Homo sapiens, UniProt P56704). The test is described as follows: Binding affinity to human recombinant WNT3A by surface plasmon resonance assay. The gist of the method: as §1
Test [6] deals with Stromal cell-derived factor 1 (Homo sapiens, UniProt P48061). Put plainly: Binding affinity to human recombinant CXCL12 by surface plasmon resonance assay. The gist of the method: as §1
Test [7] addresses T4, Heparanase (Homo sapiens). Put plainly: Inhibition of recombinant heparanase (unknown origin) using biotin-cryptate-labeled heparan sulfate as substrate at 4.2 mg/ml preincubated for 15 mins prior to substrate challenge by TR-FRET assay. Summed up: as §2
Test [8] addresses T4, Heparanase (Homo sapiens). The test is described as follows: Inhibition of recombinant heparanase (unknown origin) using biotin-cryptate-labeled heparan sulfate as substrate at 8.3 mg/ml preincubated for 15 mins prior to substrate challenge by TR-FRET assay. The gist of the method: as §2

Calls of active or inactive are those of the source. The rule behind the calls is not given here.

Sequence of Stromal cell-derived factor 1 (P48061 whole entry): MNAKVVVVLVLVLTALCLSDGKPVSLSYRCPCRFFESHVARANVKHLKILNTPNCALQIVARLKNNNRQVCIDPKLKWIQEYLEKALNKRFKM
Sequence of C-C motif chemokine 2 (P13500 whole entry): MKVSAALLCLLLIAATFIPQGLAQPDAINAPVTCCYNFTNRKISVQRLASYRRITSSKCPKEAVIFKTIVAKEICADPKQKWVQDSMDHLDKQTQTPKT
Sequence of Fibroblast growth factor 1 (P05230 whole entry): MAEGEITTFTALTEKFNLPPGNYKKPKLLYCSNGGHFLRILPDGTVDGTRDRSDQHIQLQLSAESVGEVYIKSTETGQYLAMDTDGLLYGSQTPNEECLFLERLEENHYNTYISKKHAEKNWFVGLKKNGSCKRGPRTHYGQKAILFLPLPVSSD
Sequence of Protein Wnt-3a (P56704 whole entry): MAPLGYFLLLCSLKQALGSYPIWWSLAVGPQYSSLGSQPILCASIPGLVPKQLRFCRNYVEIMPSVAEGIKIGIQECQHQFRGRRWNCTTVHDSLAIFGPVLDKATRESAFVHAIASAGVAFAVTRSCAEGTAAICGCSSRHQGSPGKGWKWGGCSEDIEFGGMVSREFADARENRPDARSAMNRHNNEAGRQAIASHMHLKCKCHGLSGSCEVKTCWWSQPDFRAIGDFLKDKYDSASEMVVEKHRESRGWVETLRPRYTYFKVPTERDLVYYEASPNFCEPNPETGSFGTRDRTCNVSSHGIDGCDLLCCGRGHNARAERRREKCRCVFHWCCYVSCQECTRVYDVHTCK

In general, Kd refers to the free concentration of one partner at which half of the binding sites on the other are occupied at equilibrium, for simple one-to-one binding. In the case of `NCCCCCO[C@H]1O[C@H](CO)[C@@H](O[C@@H]2O[C@@H](C(=O)O)[C@@H](O[C@H]3O[C@H](CO)[C@@H](O[C@@H]4O[C@@H](C(=O)O)[C@@H](O[C@H]5O[C@H](CO)[C@@H](O[C@@H]6O[C@@H](C(=O)O)[C@@H](O)[C@H](O)[C@H]6OS(=O)(=O)O)[C@H](O)[C@H]5NS(=O)(=O)O)[C@H](O)[C@H]4OS(=O)(=O)O)[C@H](O)[C@H]3NS(=O)(=O)O)[C@H](O)[C@H]2OS(=O)(=O)O)[C@H](O)[C@H]1NS(=O)(=O)O`, the Kd on Interferon gamma was 10 µM; in test [1], 9 µM; in [2] it was 46 µM; in test [3] it was 8 µM; in test [5], 7 µM. Further, the inhibition entry in test [4] is “Active”.
As for `CCCCCO[C@H]1O[C@H](COS(=O)(=O)O)[C@@H](O[C@@H]2O[C@@H](C(=O)O)[C@@H](O[C@H]3O[C@H](COS(=O)(=O)O)[C@@H](O[C@@H]4O[C@@H](C(=O)O)[C@@H](O[C@H]5O[C@H](COS(=O)(=O)O)[C@@H](O[C@@H]6O[C@@H](C(=O)O)[C@@H](O)[C@H](O)[C@H]6OS(=O)(=O)O)[C@H](O)[C@H]5NC(C)=O)[C@H](O)[C@H]4OS(=O)(=O)O)[C@H](O)[C@H]3NS(=O)(=O)O)[C@H](O)[C@H]2O)[C@H](O)[C@H]1NC(C)=O`, the equilibrium dissociation constant (Kd) turned out to be 61 µM on C-C motif chemokine 2; 7 µM on Interferon gamma; 3 µM on Platelet factor 4; 18 µM on Protein Wnt-3a; 24 µM in test [6]; 34 µM in [2]. For the same molecule, the Kd in test [5] was found to be 4 µM. Besides, the Imax in test [7] was determined as 47.2%.
Consider `CCCCCO[C@H]1O[C@H](COS(=O)(=O)O)[C@@H](O[C@@H]2O[C@@H](C(=O)O)[C@@H](O[C@H]3O[C@H](COS(=O)(=O)O)[C@@H](O[C@@H]4O[C@@H](C(=O)O)[C@@H](O[C@H]5O[C@H](COS(=O)(=O)O)[C@@H](O[C@@H]6O[C@@H](C(=O)O)[C@@H](O)[C@H](O)[C@H]6OS(=O)(=O)O)[C@H](O)[C@H]5NC(C)=O)[C@H](O)[C@H]4OS(=O)(=O)O)[C@H](O)[C@H]3NC(C)=O)[C@H](O)[C@H]2OS(=O)(=O)O)[C@H](O)[C@H]1NC(C)=O`, for which the dissociation constant Kd amounted to 77 µM in [6] and 24 µM in test [2]. Also, the Imax in test [8] was 30.7%. For the same molecule, the inhibition entry in [4] is “Active”.
